From ChEMBL document CHEMBL4138102, “Design, synthesis and evaluation of azaacridine derivatives as dual-target EGFR and Src kinase inhibitors for antitumor treatment” (Eur J Med Chem, 2017)
Each block holds one compound with its values, some of them ahead of it.

Assays:
A549 [1] = test: Antiproliferative activity against human A549 cells after 48 hrs by MTT assay; type: functional, cell-based; conditions: A549, 48 h
Outline: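 A549 seeded at 5-7 × 10³ cells per well and incubated overnight at 37 °C, 5% CO₂. Medium then replaced with fresh medium holding graded compound concentrations or equal DMSO, 48 h. MTT (5 mg mL^-1 solution) added for 4 h, formazan dissolved in DMSO, absorbance read at 490 nm; IC₅₀ derived.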

K562 [2] = test: Antiproliferative activity against human K562 cells after 48 hrs by MTT assay; type: functional, cell-based; conditions: K562, 48 h
Outline: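 K562 at 7×10⁵ cells mL^-1 seeded and held 12 h at 37 °C, 5% CO₂. Compound added in triplicate per concentration for 48 h. MTT (5 mg mL^-1 solution) added for 4 h at 37 °C, formazan dissolved in DMSO, absorbance read at 490 nm; IC₅₀ derived.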

[3] = molecular target: Epidermal growth factor receptor (Homo sapiens) (UniProt P00533); test: Inhibition of EGFR (unknown origin) at 10 uM after 15 mins by luminescence assay relative to control
Outline: (§1)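 Contract HTRF-format assay: enzyme, substrate, ATP and compound mixed in 50 mM HEPES/NaOH pH 7.0, 0.02% NaN₃, 0.01% BSA, 0.1 mM orthovanadate, 5 mM MgCl₂, 1 mM DTT. Incubated 15 min at room temperature with compound in 2.5% DMSO. Streptavidin-XL665 and TK antibody europium cryptate added in KF/EDTA buffer; signal read on EnVision; % inhibition computed.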

[4] = molecular target: Epidermal growth factor receptor (Homo sapiens) (UniProt P00533); test: Inhibition of EGFR (unknown origin) at 1 uM after 15 mins by luminescence assay relative to control; outline: as §1
A549 [5] = test: Downregulation of SRC protein expression in human A549 cells after 48 hrs by Western blot analysis; type: functional, cell-based
Outline: (§2)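 Cells exposed to 0, 0.1, 0.5 and 2.5 µM for 48 h, then lysed and protein quantified. Equal protein loads run on 10% SDS-PAGE, transferred to PVDF and probed for EGFR, p-EGFR, Src and p-Src with HRP secondaries and luminescence detection. Band density expressed as percentage of β-actin.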

K562 [6] = test: Induction of apoptosis in human K562 cells assessed as late apoptotic cells at 0.1 uM after 48 hrs by Annexin V-FITC/propidium iodide based flow cytometric analysis (reference value: 2.49%); type: functional
A549 [7] = test: Antiinvasive activity in human A549 cells at 1 uM preincubated for 6 hrs followed by cell seeding on the inserts to reach confluence for 12 hrs measured after 24 hrs by trypan blue staining-based bright-field light microscopic analysis relative to control; type: functional
Outline: (§3)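 A549 cells pretreated with compound for 6 h, seeded on fibronectin-coated 8 µm pore invasion inserts to reach confluence over 12 h, then cultured another 24 h with drug. Cells fixed in 4% formaldehyde, non-invading cells swabbed off, invaders stained with 0.08% trypan blue for 15 min. Five random bright-field views counted; mean ± SEM of five experiments versus control.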

[8] = molecular target: Epidermal growth factor receptor (Homo sapiens) (UniProt P00533); test: Inhibition of EGFR phosphorylation in human A549 cells after 48 hrs by Western blot analysis; type: cell-based; outline: as §2
[9] = molecular target: Proto-oncogene tyrosine-protein kinase Src (Homo sapiens) (UniProt P12931); test: Inhibition of SRC (unknown origin) at 1 uM after 15 mins by luminescence assay relative to control; outline: as §1
K562 [10] = test: Induction of apoptosis in human K562 cells assessed as necrotic cells at 0.01 uM after 48 hrs by Annexin V-FITC/propidium iodide based flow cytometric analysis (reference value: 0.22%); type: functional
K562 [11] = test: Induction of apoptosis in human K562 cells assessed as necrotic cells at 1 uM after 48 hrs by Annexin V-FITC/propidium iodide based flow cytometric analysis (reference value: 0.22%); type: functional
K562 [12] = test: Induction of apoptosis in human K562 cells assessed as early apoptotic cells at 0.1 uM after 48 hrs by Annexin V-FITC/propidium iodide based flow cytometric analysis (reference value: 4.68%); type: functional
K562 [13] = test: Induction of apoptosis in human K562 cells after 48 hrs by Annexin V-FITC/propidium iodide based flow cytometric analysis; type: functional, cell-based
Calf thymus DNA [14] = test: Binding affinity to calf thymus DNA by fluorescence titration method; type: nucleic-acid assay; conditions: Bos taurus
K562 [15] = test: Induction of apoptosis in human K562 cells assessed as late apoptotic cells at 1 uM after 48 hrs by Annexin V-FITC/propidium iodide based flow cytometric analysis (reference value: 2.49%); type: functional
K562 [16] = test: Induction of apoptosis in human K562 cells assessed as late apoptotic cells at 0.01 uM after 48 hrs by Annexin V-FITC/propidium iodide based flow cytometric analysis (reference value: 2.49%); type: functional
K562 [17] = test: Induction of apoptosis in human K562 cells assessed as early apoptotic cells at 1 uM after 48 hrs by Annexin V-FITC/propidium iodide based flow cytometric analysis (reference value: 4.68%); type: functional
K562 [18] = test: Induction of apoptosis in human K562 cells assessed as early apoptotic cells at 0.01 uM after 48 hrs by Annexin V-FITC/propidium iodide based flow cytometric analysis (reference value: 4.68%); type: functional
[19] = molecular target: Epidermal growth factor receptor (Homo sapiens) (UniProt P00533); test: Inhibition of EGFR phosphorylation in human A549 cells by measuring EGFR phosphorylated protein level up to 2.5 uM after 48 hrs by Western blot analysis (reference value: 50.21%); type: cell-based; design: scale not given: the % may be the effect or the level left; outline: as §2
A549 [20] = test: Antiinvasive activity in human A549 cells at 0.1 uM preincubated for 6 hrs followed by cell seeding on the inserts to reach confluence for 12 hrs measured after 24 hrs by trypan blue staining-based bright-field light microscopic analysis relative to control; type: functional; outline: as §3
A549 [21] = test: Downregulation of EGFR protein expression in human A549 cells after 48 hrs by Western blot analysis; type: functional, cell-based; outline: as §2
A549 [22] = test: Downregulation of EGFR protein expression in human A549 cells by measuring EGFR level up to 2.5 uM after 48 hrs by Western blot analysis (reference value: 48.02%); type: functional; outline: as §2
K562 [23] = test: Induction of apoptosis in human K562 cells assessed as necrotic cells at 0.1 uM after 48 hrs by Annexin V-FITC/propidium iodide based flow cytometric analysis (reference value: 0.22%); type: functional
Calf thymus DNA [24] = test: Binding affinity to calf thymus DNA by UV-visible absorption spectral analysis; type: nucleic-acid assay; conditions: Bos taurus
[25] = molecular target: Proto-oncogene tyrosine-protein kinase Src (Homo sapiens) (UniProt P12931); test: Inhibition of SRC phosphorylation in human A549 cells after 48 hrs by Western blot analysis; type: cell-based; outline: as §2

Epidermal growth factor receptor (Homo sapiens), sequence (P00533 whole entry): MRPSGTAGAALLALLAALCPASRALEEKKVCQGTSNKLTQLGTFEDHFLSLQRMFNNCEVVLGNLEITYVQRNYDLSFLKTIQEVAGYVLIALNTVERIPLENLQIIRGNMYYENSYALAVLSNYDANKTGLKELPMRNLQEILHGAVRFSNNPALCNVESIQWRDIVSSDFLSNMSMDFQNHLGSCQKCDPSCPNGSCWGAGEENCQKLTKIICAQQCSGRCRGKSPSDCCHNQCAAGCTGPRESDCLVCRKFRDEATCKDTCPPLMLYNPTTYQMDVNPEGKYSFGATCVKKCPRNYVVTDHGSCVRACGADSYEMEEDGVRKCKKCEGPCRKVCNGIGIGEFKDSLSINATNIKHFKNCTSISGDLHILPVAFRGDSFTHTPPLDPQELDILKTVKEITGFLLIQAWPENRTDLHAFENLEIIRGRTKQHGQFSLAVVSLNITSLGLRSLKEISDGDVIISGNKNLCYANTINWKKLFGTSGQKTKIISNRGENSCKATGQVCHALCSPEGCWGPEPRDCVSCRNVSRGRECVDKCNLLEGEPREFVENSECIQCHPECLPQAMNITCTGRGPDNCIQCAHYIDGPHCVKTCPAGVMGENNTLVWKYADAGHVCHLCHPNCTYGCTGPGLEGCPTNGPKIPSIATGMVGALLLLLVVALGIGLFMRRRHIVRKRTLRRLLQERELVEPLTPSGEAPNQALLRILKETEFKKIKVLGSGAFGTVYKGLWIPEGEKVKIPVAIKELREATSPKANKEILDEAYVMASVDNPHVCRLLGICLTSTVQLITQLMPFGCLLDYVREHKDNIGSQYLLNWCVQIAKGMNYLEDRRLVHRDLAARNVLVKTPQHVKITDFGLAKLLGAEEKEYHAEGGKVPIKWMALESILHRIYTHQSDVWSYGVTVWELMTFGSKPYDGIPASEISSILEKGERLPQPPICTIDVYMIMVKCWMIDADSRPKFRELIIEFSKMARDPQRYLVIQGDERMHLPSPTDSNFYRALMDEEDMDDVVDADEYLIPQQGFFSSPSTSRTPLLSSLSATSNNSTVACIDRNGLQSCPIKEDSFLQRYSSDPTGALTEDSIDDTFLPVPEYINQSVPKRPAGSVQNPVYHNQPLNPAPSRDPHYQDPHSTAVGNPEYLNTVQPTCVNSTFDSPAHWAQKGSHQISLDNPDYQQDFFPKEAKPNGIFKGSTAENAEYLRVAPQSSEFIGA
Proto-oncogene tyrosine-protein kinase Src (Homo sapiens), sequence (P12931 2-536 limits assumed): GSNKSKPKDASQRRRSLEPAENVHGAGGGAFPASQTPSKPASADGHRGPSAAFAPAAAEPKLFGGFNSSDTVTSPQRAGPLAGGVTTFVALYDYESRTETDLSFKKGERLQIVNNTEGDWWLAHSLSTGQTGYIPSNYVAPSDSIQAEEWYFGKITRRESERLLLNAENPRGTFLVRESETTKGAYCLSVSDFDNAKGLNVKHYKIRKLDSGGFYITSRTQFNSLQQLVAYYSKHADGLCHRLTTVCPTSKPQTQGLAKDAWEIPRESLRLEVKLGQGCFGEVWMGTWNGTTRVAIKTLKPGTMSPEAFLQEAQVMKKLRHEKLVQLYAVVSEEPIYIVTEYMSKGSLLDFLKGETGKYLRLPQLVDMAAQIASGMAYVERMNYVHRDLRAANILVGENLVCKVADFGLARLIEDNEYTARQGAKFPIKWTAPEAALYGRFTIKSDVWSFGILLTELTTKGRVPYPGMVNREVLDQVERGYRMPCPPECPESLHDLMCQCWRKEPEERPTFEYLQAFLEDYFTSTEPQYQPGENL

SMILES: O=C(Nc1ccccc1)Nc1ccc(Nc2ncnc3c2Cc2ccccc2N3)cc1
IC50 (A549 [1]): 18 µM | IC50 (K562 [2]): 5.08 µM | inhibition [3]: 32%

SMILES: O=C(Nc1ccc(Nc2ncnc3c2Cc2ccccc2N3)cc1)Nc1cccc(Cl)c1
IC50 (A549 [1]): 17.9 µM | IC50 (K562 [2]): 3.08 µM | inhibition [3]: 42.1%

SMILES: Cc1cccc(NC(=O)Nc2ccc(Nc3ncnc4c3Cc3ccccc3N4)cc2)c1
IC50 (A549 [1]): > 25 µM | IC50 (K562 [2]): 6.97 µM | inhibition [3]: 65.4%

SMILES: Cc1cccc(C(=O)Nc2ccc(Nc3ncnc4c3Cc3ccccc3N4)cc2)c1
IC50 (A549 [1]): 24.8 µM | IC50 (K562 [2]): 3.62 µM | inhibition [3]: 51.1%

SMILES: COc1cccc(NC(=O)Nc2ccc(Nc3ncnc4c3Cc3ccccc3N4)cc2)c1
IC50 (A549 [1]): 13.4 µM | IC50 (K562 [2]): 3.62 µM | inhibition [3]: 24.9%

SMILES: O=C(Nc1cccc(Nc2ncnc3c2Cc2ccccc2N3)c1)c1ccccc1
IC50 (A549 [1]): 18.3 µM | IC50 (K562 [2]): 3.11 µM | inhibition [3]: 30.7%

SMILES: COc1cccc(C(=O)Nc2cccc(Nc3ncnc4c3Cc3ccccc3N4)c2)c1
IC50 (A549 [1]): 13.5 µM | IC50 (K562 [2]): 3.08 µM | inhibition [3]: 31.9%

SMILES: O=C(Nc1ccc(Nc2ncnc3c2Cc2ccccc2N3)cc1)c1cccc(Cl)c1
IC50 (A549 [1]): 20.7 µM | IC50 (K562 [2]): 0.41 µM | inhibition [3]: 30.9%

SMILES: O=C(Nc1cccc(Nc2ncnc3c2Cc2ccccc2N3)c1)c1cccc(Cl)c1
IC50 (A549 [1]): 12.3 µM | IC50 (K562 [2]): 1.21 µM | inhibition [3]: 30.2%

SMILES: Cc1cccc(C(=O)Nc2cccc(Nc3ncnc4c3Cc3ccccc3N4)c2)c1
IC50 (A549 [1]): > 25 µM | IC50 (K562 [2]): 4.9 µM | inhibition [3]: 53%

SMILES: O=C(Nc1ccc(Nc2ncnc3c2Cc2ccccc2N3)cc1)c1ccccc1
IC50 (A549 [1]): 14.3 µM | IC50 (K562 [2]): 2.52 µM | inhibition [3]: 12.6%

SMILES: COc1cccc(C(=O)Nc2ccc(Nc3ncnc4c3Cc3ccccc3N4)cc2)c1
IC50 (A549 [1]): 14.1 µM | IC50 (K562 [2]): 2.16 µM | inhibition [3]: 35.4%

The remaining compounds from weak to strong by IC50 (A549 [1]), led by results:

inhibition [4]: 52.4% | IC50 (A549 [1]): 12.2 µM | IC50 (K562 [2]): 1.32 µM | inhibition [3]: 95.4%
SMILES: O=C(Nc1ccc(Nc2ncnc3c2Cc2ccccc2N3)cc1)c1cccc(C(F)(F)F)c1

IC50 (A549 [1]): 9.58 µM | IC50 (K562 [2]): 1.89 µM | inhibition [3]: 16.3%
SMILES: O=C(Nc1cccc(Nc2ncnc3c2Cc2ccccc2N3)c1)c1cccc(C(F)(F)F)c1

IC50 (A549 [1]): 9.26 µM | IC50 (K562 [2]): 3.35 µM | inhibition [3]: 35.4%
SMILES: O=C(Nc1ccc(Nc2ncnc3c2Cc2ccccc2N3)cc1)Nc1cccc(C(F)(F)F)c1

IC50 (A549 [1]): 9.05 µM | IC50 (K562 [2]): 0.72 µM | inhibition [3]: 24.5%
SMILES: O=C(Nc1cccc(Nc2ncnc3c2Cc2ccccc2N3)c1)c1cccc(F)c1

IC50 (A549 [1]): 9.03 µM | inhibition [3]: 21.4%
SMILES: COc1ccc2c(Nc3ccc(NC(=O)Nc4ccccc4)cc3)c3ccccc3nc2c1

IC50 (A549 [1]): 6.82 µM | IC50 (K562 [2]): 3.14 µM | inhibition [3]: 55.4%
SMILES: O=C(Nc1ccc(Nc2ncnc3c2Cc2ccccc2N3)cc1)Nc1cccc(F)c1

IC50 (A549 [1]): 4.56 µM
SMILES: Cc1ccc(NC(=O)c2ccc(CN3CCN(C)CC3)cc2)cc1Nc1nccc(-c2cccnc2)n1 [IMATINIB]

inhibition [8]: Dose-dependent effect | inhibition [9]: 72.1% | IC50 (A549 [1]): 0.253 µM | K (Calf thymus DNA [14]): 973 M⁻¹ | IC50 (K562 [2]): 0.22 µM | Activity [19]: 3.11% | inhibition [3]: 33.1 to 33.5% | Kb (Calf thymus DNA [24]): 4.16 ×10³ /M | inhibition [25]: Dose-dependent effect
SMILES: O=C(Nc1ccc(Nc2ncnc3c2Cc2ccccc2N3)cc1)c1cccc(F)c1
Activity (A549 [5]): Dose-dependent effect | Activity (K562 [6]): 27.11% | inhibition at 1 µM (A549 [7]): 82.8% | Activity (K562 [10]): 0.17% | Activity (K562 [11]): 0.77% | Activity (K562 [12]): 18.82% | Activity (K562 [13]): Dose-dependent effect | Activity (K562 [15]): 45.15% | Activity (K562 [16]): 3.06% | Activity (K562 [17]): 4.19% | Activity (K562 [18]): 11.14% | inhibition at 0.1 µM (A549 [20]): 52.5% | Activity (A549 [21]): Dose-dependent effect | Activity (A549 [22]): 3.03% | Activity (K562 [23]): 1.06%
